Test results taken from ChEMBL document CHEMBL3421570, “Combinatorial Libraries As a Tool for the Discovery of Novel, Broad-Spectrum Antibacterial Agents Targeting the ESKAPE Pathogens” (J Med Chem, 2015).
≈ marks a conversion by molar mass, not a printed value. Calls of active or inactive are those of the source. No cut-off for these calls is given here.

Legend:
Staphylococcus aureus [1] = assay: Induction of bacterial cell lysis in methicillin-resistant Staphylococcus aureus assessed as cell recovery at 2% by time kill assay; assay type: functional
Staphylococcus aureus [2] = assay: Bactericidal activity against methicillin-resistant Staphylococcus aureus assessed as cell survival recovery at 2% measured after drug wash out after 120 mins by time kill assay; assay type: functional
In short: (§1)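 MRSA from stationary phase was regrown 3 h in TSB and seeded at OD600 0.5. […] After 120 min, cells were centrifuged and washed, serially diluted and plated for CFU. Percent recovery is relative to no-drug controls.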

Enterococcus faecium [3] = assay: Induction of spontaneous mutation in Enterococcus faecium at 2 to 10 MIC; assay type: functional, organism-based
Enterococcus faecium [4] = assay: Antimicrobial activity against Enterococcus faecium assessed as inhibition of microbial growth after 24 hrs; assay type: functional
In short: (§2)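 Broth microdilution against multidrug-resistant clinical ESKAPE isolates. Overnight cultures (TSB for Gram-positives, LB for Gram-negatives) diluted 1:1000 in fresh medium, compound in DMF (≤2.0% DMF) added at decreasing concentrations, 37°C.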

Acinetobacter baumannii [5] = assay: Induction of spontaneous mutation in Acinetobacter baumannii at 2 to 10 MIC; assay type: functional, organism-based
Staphylococcus aureus [6] = assay: Antimicrobial activity against Staphylococcus aureus USA300 strain FPR3757 infected in mouse model of lethal peritonitis assessed as mouse survival at 2 uM, im dosed 1 hr post infection and measured after 5 days post infection; assay type: functional, organism-based
In short: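 Mice, six per group, infected i.p. with 1 × 10^8 CFU ml−1 S. aureus USA300 FPR3757 in PBS with 5% mucin. Compound given i.m. at 2 μM 1 h later; vehicle 45% w/v (2-hydroxypropyl)-β-cyclodextrin in water i.v.; vancomycin i.v. as control. Monitored twice daily for 5 days, pre-moribund animals euthanized. Survival compared by log-rank test.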

Staphylococcus aureus [7] = assay: Antibiofilm activity against Staphylococcus aureus incubated for 24 hrs followed by biofilm resuspension in PBS and measured after 24 hrs; assay type: functional
In short: (§3)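 Biofilms grown 24 h in 96-well plates from overnight cultures standardized to OD600 0.5 in fresh medium (human serum only for S. aureus; TSB for Gram-positives, LB for Gram-negatives). Medium then replaced with fresh medium containing a concentration range above and below MIC, 37°C overnight. After 24 h biofilm resuspended in PBS, serially diluted, plated in duplicate, CFU counted after 24 h at 37°C. Activity relative to untreated; three technical replicates; MBEC50 reported.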

Klebsiella pneumoniae [8] = assay: Bactericidal activity against Klebsiella pneumoniae after 24 hrs; assay type: functional
Enterococcus faecium [9] = assay: Bactericidal activity against Enterococcus faecium after 24 hrs; assay type: functional
Pseudomonas aeruginosa [10] = assay: Antimicrobial activity against Pseudomonas aeruginosa assessed as inhibition of microbial growth after 24 hrs; assay type: functional; in short: as §2
Staphylococcus aureus [11] = assay: Bactericidal activity against methicillin-resistant Staphylococcus aureus at MIC measured after drug wash out after 120 mins by time kill assay; assay type: functional; in short: as §1
Acinetobacter baumannii [12] = assay: Bactericidal activity against Acinetobacter baumannii after 24 hrs; assay type: functional
[13] = Selectivity index, ratio of IC50 for human A549 cells to MIC for Enterococcus faecium
Klebsiella pneumoniae [14] = assay: Induction of spontaneous mutation in Klebsiella pneumoniae at 2 to 10 MIC; assay type: functional, organism-based
Enterobacter cloacae [15] = assay: Antimicrobial activity against Enterobacter cloacae assessed as inhibition of microbial growth at 45 uM after 24 hrs; assay type: functional, organism-based
In short: (§4)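 Broth microdilution single-concentration read: overnight cultures diluted 1:1000, compound in DMF (≤2.0%) added, 37°C for 24 h, growth inhibition scored visually by lack of turbidity; triplicate. Gram-positives grown in TSB, Gram-negatives in LB.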

Acinetobacter baumannii [16] = assay: Antibiofilm activity against Acinetobacter baumannii incubated for 24 hrs followed by biofilm resuspension in PBS and measured after 24 hrs; assay type: functional; in short: as §3
Acinetobacter baumannii [17] = assay: Antimicrobial activity against Acinetobacter baumannii assessed as inhibition of microbial growth at 45 uM after 24 hrs; assay type: functional, organism-based; in short: as §4
[18] = Selectivity index, ratio of IC50 for human A549 cells to MIC for Pseudomonas aeruginosa
Enterococcus faecium [19] = assay: Antimicrobial activity against Enterococcus faecium assessed as inhibition of microbial growth at 45 uM after 24 hrs; assay type: functional, organism-based; in short: as §4
Enterobacter cloacae [20] = assay: Ratio of MIC for Enterobacter cloacae measured after 8 cycle passage to MIC for wild type Enterobacter cloacae; assay type: functional
Enterobacter cloacae [21] = assay: Antibiofilm activity against Enterobacter cloacae incubated for 24 hrs followed by biofilm resuspension in PBS and measured after 24 hrs; assay type: functional; in short: as §3
Enterococcus faecium [22] = assay: Antibiofilm activity against Enterococcus faecium incubated for 24 hrs followed by biofilm resuspension in PBS and measured after 24 hrs; assay type: functional; in short: as §3
A549 = assay: Cytotoxicity against human A549 cells after 48 hrs by MTT assay; assay type: cell-based; conditions: A549, 48 h
In short: (§5)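 A549 cells grown in F-12K with L-glutamine, 10% FBS, 1% penicillin-streptomycin, seeded at 1.0 × 10^5 ml−1, allowed to adhere 24 h (37°C, 5% CO2), then exposed to compound in 45% w/v (2-hydroxypropyl)-β-cyclodextrin vehicle for 48 h. MTT 4 h, formazan solubilized in DMSO, absorbance 540 nm. Percent recovery versus vehicle-only; IC50 derived; at least three independent experiments.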

Klebsiella pneumoniae [23] = assay: Antibiofilm activity against Klebsiella pneumoniae incubated for 24 hrs followed by biofilm resuspension in PBS and measured after 24 hrs; assay type: functional; in short: as §3
Enterobacter cloacae [24] = assay: Induction of spontaneous mutation in Enterobacter cloacae at 2 to 10 MIC; assay type: functional, organism-based
Klebsiella pneumoniae [25] = assay: Antimicrobial activity against Klebsiella pneumoniae assessed as inhibition of microbial growth at 45 uM after 24 hrs; assay type: functional, organism-based; in short: as §4
Enterobacter cloacae [26] = assay: Bactericidal activity against Enterobacter cloacae after 24 hrs; assay type: functional
Klebsiella pneumoniae [27] = assay: Antimicrobial activity against Klebsiella pneumoniae assessed as inhibition of microbial growth after 24 hrs; assay type: functional; in short: as §2
[28] = Cytotoxicity against human A549 cells assessed as cell viability recovery at 45 uM after 48 hrs by MTT assay; assay type: cell-based; conditions: read-out: Activity; in short: as §5
Staphylococcus aureus [29] = assay: Antimicrobial activity against Staphylococcus aureus assessed as inhibition of microbial growth at 45 uM after 24 hrs; assay type: functional, organism-based; in short: as §4
Staphylococcus aureus [30] = assay: Antimicrobial activity against Staphylococcus aureus assessed as inhibition of microbial growth after 24 hrs; assay type: functional; in short: as §2
Enterobacter cloacae [31] = assay: Antimicrobial activity against Enterobacter cloacae assessed as inhibition of microbial growth after 24 hrs; assay type: functional; in short: as §2
Acinetobacter baumannii [32] = assay: Antimicrobial activity against Acinetobacter baumannii assessed as inhibition of microbial growth after 24 hrs; assay type: functional; in short: as §2
[33] = Selectivity index, ratio of IC50 for human A549 cells to MIC for Enterobacter cloacae
Staphylococcus aureus [34] = assay: Ratio of MIC for Staphylococcus aureus measured after 8 cycle passage to MIC for wild type Staphylococcus aureus; assay type: functional
Pseudomonas aeruginosa [35] = assay: Antimicrobial activity against Pseudomonas aeruginosa assessed as inhibition of microbial growth at 45 uM after 24 hrs; assay type: functional, organism-based; in short: as §4
Acinetobacter baumannii [36] = assay: Ratio of MIC for Acinetobacter baumannii measured after 8 cycle passage to MIC for wild type Acinetobacter baumannii; assay type: functional
[37] = Selectivity index, ratio of IC50 for human A549 cells to MIC for Acinetobacter baumannii
Enterobacter cloacae [38] = assay: Antimicrobial activity against Enterobacter cloacae isolate 1446 assessed as inhibition of microbial growth in presence of 100 uM efflux pump inhibitor reserpine after 24 hrs; assay type: functional, organism-based
Staphylococcus aureus [39] = assay: Bactericidal activity against methicillin-resistant Staphylococcus aureus assessed as cell survival recovery at MIC measured after drug wash out after 120 mins by time kill assay; assay type: functional; in short: as §1
[40] = Selectivity index, ratio of IC50 for human A549 cells to MIC for Staphylococcus aureus
Staphylococcus aureus [41] = assay: Effect on bacterial density of methicillin-resistant Staphylococcus aureus at MIC measured over 2 hrs period by time kill assay; assay type: functional, organism-based
[42] = Induction of hemolysis in human RBC at 10 uM incubated for 15 mins; assay type: cell-based, Erythrocyte; conditions: red blood cells, read-out: Activity
In short: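 Human RBCs from whole blood, resuspended 20% v/v in HA buffer (NaCl, CaCl2), compound 10 μM, 15 min at 37°C. Centrifuged 5,500 g for 1 min, supernatant OD543 read. Percent hemolysis against DMF vehicle (0%) and 1.0% Triton X-100 (100%); triplicate.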

Pseudomonas aeruginosa [43] = assay: Induction of spontaneous mutation in Pseudomonas aeruginosa at 2 to 10 MIC; assay type: functional, organism-based; conditions: 2 to 10 x MIC
Staphylococcus aureus [44] = assay: Induction of spontaneous mutation in Staphylococcus aureus at 2 to 10 MIC; assay type: functional, organism-based
Staphylococcus aureus [45] = assay: Bactericidal activity against Staphylococcus aureus after 24 hrs; assay type: functional
Pseudomonas aeruginosa [46] = assay: Bactericidal activity against Pseudomonas aeruginosa after 24 hrs; assay type: functional
Klebsiella pneumoniae [47] = assay: Ratio of MIC for Klebsiella pneumoniae measured after 8 cycle passage to MIC for wild type Klebsiella pneumoniae; assay type: functional
[48] = Selectivity index, ratio of IC50 for human A549 cells to MIC for Klebsiella pneumoniae
Pseudomonas aeruginosa [49] = assay: Antibiofilm activity against Pseudomonas aeruginosa incubated for 24 hrs followed by biofilm resuspension in PBS and measured after 24 hrs; assay type: functional; in short: as §3
[50] = Cytotoxicity against human A549 cells assessed as cell viability recovery up to 225 uM after 48 hrs by MTT assay; assay type: cell-based; conditions: read-out: Activity; in short: as §5

CCCCCCCCCCCCOS(=O)(=O)[O-].[Na+] [SODIUM LAURYL SULFATE]
Activity (Staphylococcus aureus [1]): 52% | Survival (Staphylococcus aureus [2]): 0%

CCCCCCCN1C(=N)N(CCCC[C@H]2CNC(=N)N2CCc2cccc(C(F)(F)F)c2)C[C@@H]1CC1CCCCC1
Activity (Enterococcus faecium [3]): inactive | MIC (Enterococcus faecium [4]): 1.5 µM | Activity (Acinetobacter baumannii [5]): inactive | Activity (Staphylococcus aureus [6]): Active | MBEC50 (Staphylococcus aureus [7]): 4.4 µM | MBC90 (Klebsiella pneumoniae [8]): 2.2 µM (≈ 1.3 µg/mL) | MBC90 (Enterococcus faecium [9]): 3.3 µM (≈ 1.95 µg/mL) | MIC (Pseudomonas aeruginosa [10]): 1.5 µM | fold change (FC) (Staphylococcus aureus [11]): 2.5 | MBC90 (Acinetobacter baumannii [12]): 3.2 µM (≈ 1.89 µg/mL) | Selectivity Index [13]: 43 | Activity (Klebsiella pneumoniae [14]): inactive | growth inhibition (GI) (Enterobacter cloacae [15]): Active | MBEC50 (Acinetobacter baumannii [16]): 13 µM | growth inhibition (GI) (Acinetobacter baumannii [17]): Active | Selectivity Index [18]: 43 | growth inhibition (GI) (Enterococcus faecium [19]): Active | Ratio (Enterobacter cloacae [20]): <=8 | MBEC50 (Enterobacter cloacae [21]): 15 µM | MBEC50 (Enterococcus faecium [22]): 26 µM | IC50 (A549): 66 µM | MBEC50 (Klebsiella pneumoniae [23]): 4.8 µM | Activity (Enterobacter cloacae [24]): inactive | growth inhibition (GI) (Klebsiella pneumoniae [25]): Active | MBC90 (Enterobacter cloacae [26]): 6.4 µM (≈ 3.78 µg/mL) | MIC (Klebsiella pneumoniae [27]): 1.5 µM | viability at 48 h, 45 µM [28]: > 60% | growth inhibition (GI) (Staphylococcus aureus [29]): Active | MIC (Staphylococcus aureus [30]): 1.5 µM | MIC (Enterobacter cloacae [31]): 1.5 µM | MIC (Acinetobacter baumannii [32]): 1.5 µM | Selectivity Index [33]: 43 | Ratio (Staphylococcus aureus [34]): 4 | growth inhibition (GI) (Pseudomonas aeruginosa [35]): Active | Ratio (Acinetobacter baumannii [36]): <=8 | Selectivity Index [37]: 43 | growth inhibition (GI) (Enterobacter cloacae [38]): Active | Survival (Staphylococcus aureus [39]): 0.2% | Selectivity Index [40]: 43 | Activity (Staphylococcus aureus [41]): inactive | hemolysis at 0.25 h, 10 µM [42]: 0.34% | Activity (Pseudomonas aeruginosa [43]): inactive | Activity (Staphylococcus aureus [44]): inactive | MBC90 (Staphylococcus aureus [45]): 3.3 µM (≈ 1.95 µg/mL) | MBC90 (Pseudomonas aeruginosa [46]): 14 µM (≈ 8.27 µg/mL) | Ratio (Klebsiella pneumoniae [47]): <=8 | Selectivity Index [48]: 43 | MBEC50 (Pseudomonas aeruginosa [49]): 46 µM | viability at 48 h [50]: ≥ 33%
